CXCR6 block: CXCR6 (human) receptor inhibition; inhibition, % at 20 µM; CHO-K1 PathHunter CXCR6 beta-arrestin, luminescence; 0.36% of 360,000 active; in the data active means inhibition above about 34%, passing the limit was not always enough;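 further: antagonist mode with CXCL16 agonist at 10 nM final; 0% = 10 nM CXCL16 with DMSO and 100% = unstimulated wells without agonist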
Target sequence (O00574 whole entry, looked up): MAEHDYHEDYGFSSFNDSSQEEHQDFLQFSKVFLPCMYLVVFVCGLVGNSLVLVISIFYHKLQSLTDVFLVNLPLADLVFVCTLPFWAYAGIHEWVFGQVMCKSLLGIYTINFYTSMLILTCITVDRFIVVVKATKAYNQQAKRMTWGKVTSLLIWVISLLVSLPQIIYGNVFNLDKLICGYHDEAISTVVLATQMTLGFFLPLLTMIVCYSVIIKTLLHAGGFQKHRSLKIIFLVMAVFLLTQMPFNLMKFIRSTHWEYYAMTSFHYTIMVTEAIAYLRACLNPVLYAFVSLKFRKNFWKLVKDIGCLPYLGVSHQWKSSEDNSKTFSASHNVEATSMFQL
HTR2A ag: activates the mouse 5-HT2A serotonin receptor | activation, % at 7.6 µM | AID 624169 | 0.66% of 360,000 active | CHO-K1 mHTR2A beta-arrestin complementation, luminescence; percent of 30 µM serotonin response | P35363;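 active means activation above a run cutoff, the mean activation of all tested compounds plus 3 SD, cut at about 14% in these data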;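 further: 0% = plate median of compound wells and 100% = 30 µM serotonin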
CCR6 antagonist: antagonists of human CCR6 receptor; P51684; CHO-K1 CCR6 PathHunter beta-arrestin, luminescence, CCL20-stimulated; inhibition, % at 20 µM; 0.49% of 340,000 active;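 active means compounds whose inhibition of the agonist-driven luminescence signal at 20 µM reaches about 50%, limit read from the data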;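 further: cells stimulated with CCL20 at 14 nM final; plate controls were DMSO with CCL20 for no effect and DMSO without agonist for full effect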
APJ antagonist: antagonists of human APJ apelin receptor. CHO-K1 APJ beta-arrestin complementation, luminescence. inhibition, % at 20 µM. 0.32% of 330,000 active;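 active means inhibition above about 40% at 20 µM, limit read from the data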;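 further: cells challenged with 10 nM apelin-13 agonist together with compound; plate controls were apelin-13 plus DMSO wells for no effect and DMSO wells lacking apelin-13 for full effect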
APJ agonist: agonists of human APJ apelin receptor | 0.11% of 330,000 active | CHO-K1 APJ PathHunter beta-arrestin, luminescence; 0% DMSO wells, 100% apelin | activation, % at 20 µM | AID 2520 | P35414;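 active means activation more than six SD over the plate average, tested at 20 µM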;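 further: 0% = DMSO alone and 100% = apelin-13 at 10 nM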
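assay system = CHO-K1 APJ beta-arrestin complementation cell line | input = cell density 1000 per well | dosing = compound 20 µM once, DMSO 1% | timing = compound 90 min 25 °C, reagent 1 h | measured by = luminescence from split beta-galactosidase complementation, Galacton Star/Emerald II substrate | read-out basis = APJ agonist activity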
EBI2 block: EBI2 (human) antagonism; P32249; EBI2 beta-arrestin recruitment, luminescence, 7a,25-OHC stimulated; inhibition, % at 5 µM; 0.81% of 360,000 active; AID 651636; in the data active means inhibition above about 38%;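 further: enzyme fragment complementation signal reports receptor beta-arrestin coupling in cells; 0% = agonist plus DMSO wells and 100% = wells without agonist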
Target sequence (P32249 whole entry, looked up, the tested form may be a part): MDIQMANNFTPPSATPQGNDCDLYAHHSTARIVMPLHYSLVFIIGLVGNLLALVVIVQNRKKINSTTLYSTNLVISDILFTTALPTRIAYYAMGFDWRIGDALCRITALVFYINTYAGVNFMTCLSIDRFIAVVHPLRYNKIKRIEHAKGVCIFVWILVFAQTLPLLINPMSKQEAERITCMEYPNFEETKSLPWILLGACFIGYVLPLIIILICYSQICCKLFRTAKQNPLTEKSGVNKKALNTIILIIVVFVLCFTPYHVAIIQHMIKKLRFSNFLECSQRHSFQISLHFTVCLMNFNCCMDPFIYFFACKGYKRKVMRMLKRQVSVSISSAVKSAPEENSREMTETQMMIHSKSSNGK
OPRM1 ag: counter-screen for mouse HTR2A agonists: human mu opioid receptor agonists | U2OS OPRM1 beta-arrestin PathHunter, luminescence; DMSO 0%, DAMGO 9.3 µM 100% | shares compounds with HTR2A ag | AID 624380 | activation, % at 9.3 µM | 5.3% of 2,300 active;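 active means mean activation above the mean of DMSO-only wells plus 3 SD, cut at about 0.5% in these data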
m5-HT2A ag conf: mouse HTR2A agonism confirmed; shares compounds with HTR2A ag; CHO-K1 PathHunter beta-arrestin recruitment, luminescence; DMSO 0%, 30 µM serotonin 100%; activation, % at 7.6 µM; 19% of 2,300 active; AID 624381;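 active means mean activation across triplicates above the hit threshold derived in the original primary screen, cut at about 15% in these data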
Active calls of the source: *; nt = not tested or not shown. Only some compounds are listed: those with a hit (about 2.1% of all), similar ones and a draw of the others.

SMILES	CXCR6 block	HTR2A ag	CCR6 antagonist	APJ antagonist	APJ agonist	EBI2 block	OPRM1 ag	m5-HT2A ag conf
Cc1ccsc1C(=O)N1CCN(C(=O)c2ccco2)CC1	-7.3	17.3*	-1.6	-4.9	-4.5	-20.2	-0.7	-4.0
O=C(c1ccco1)N1CCN(Cc2ccccc2F)CC1	-3.5	20.4*	-12.1	-10.8	0.0	-2.2	0.0	75.9*
Cc1ccc(C)c(N(C(=O)CCC(=O)Nc2cc(C)on2)C(C(=O)NC2CCCC2)c2ccco2)c1 (configuration not stated)	-5.2	17.1*	2.3	8.3	-2.2	11.9	-0.4	0.5
O=C(NCc1ccc(Cl)cc1)C1CCN(S(=O)(=O)c2ccc(N3CCCC3=O)cc2)CC1	-11.4	10.2	11.8	4.7	9.4	17.8	nt	nt
CCOC(=O)C1CCN(Cc2cccc(Oc3ccc(Cl)cc3)c2)CC1	-10.2	20.2*	9.2	-15.6	-2.7	2.8	-0.3	69.8*
COCCNC(=S)N(CCc1c(C)[nH]c2ccc(F)cc12)Cc1ccco1	4.0	27.9*	15.3	1.6	-4.2	17.2	-0.3	-2.8
OCCNc1ncnc2c1ncn2[C@H]1CN(Cc2ccncc2)C[C@@H](CO)O1	-3.9	15.3*	nt	nt	nt	-11.6	nt	-4.7
CCN(CC)S(=O)(=O)c1ccc(N=Nc2c(C)[nH]n(C(N)=S)c2=O)cc1	22.1	-4.0	37.0	26.3	-8.6	6.5	nt	nt
Cc1cc(C)c(OCC(=O)OCC(=O)N2CCN(C(=O)c3ccco3)CC2)c(C)c1	5.7	18.8*	16.9	5.8	-7.0	-3.4	-0.4	-5.2
O=C(c1ccc(CS(=O)c2cccc(Cl)c2)o1)N1CCOCC1 (configuration not stated)	-8.3	17.7*	4.6	17.3	-4.0	-6.6	-0.7	-1.7
Cc1ccc(S(=O)(=O)NC(=O)Nc2cccc(S(=O)(=O)N(C)C)c2)cc1	1.1	17.5*	9.2	8.1	-1.8	-10.8	-0.6	-0.3
COc1ccc(NC(=O)CCCNC(=O)c2ccc(Cl)cc2)cc1S(=O)(=O)N1CCOCC1	-13.6	14.6*	2.4	nt	nt	-6.9	-0.6	-1.5
O=C(CCCN1C(=O)CSc2ncccc21)N1CCN(Cc2ccccc2)CC1	-3.7	107.3*	-9.7	2.1	-4.3	0.9	-0.7	-4.6
Cc1cc([N+](=O)[O-])c2[nH]c(C(=O)N/N=C/c3ccccc3C(=O)O)c(-c3ccccc3)c2c1	15.0	17.6*	14.1	nt	nt	2.4	-0.7	-2.0
Cc1ccccc1CN1CCN(C(=O)c2ccco2)CC1	-6.8	25.3*	-2.0	5.5	-3.5	-9.4	0.0	85.0*
Cc1ccc(S(=O)(=O)N(CC(=O)O)Cc2ccco2)cc1	-9.0	2.5	10.1	-13.6	-2.8	-0.2	nt	nt
O=C(COc1ccccc1Cl)N1CCN(c2ccc([N+](=O)[O-])c(N3CCCCC3)c2)CC1	8.1	0.0	15.3	16.2	-3.4	22.9	nt	nt
CC1(C)CC(=O)C/C(=N\NC(=S)NCc2ccccc2)C1	0.3	16.5*	-3.3	-5.0	-1.2	-3.8	-0.6	-4.8
CCN(C[C@H]1N[C@@](C)(C(=O)OC)[C@H]2C(=O)N(C)C(=O)[C@@H]12)C(=O)Nc1ccc(Cl)cc1	1.9	37.0*	2.4	14.3	-1.0	-3.7	-0.1	-0.6
COC(=O)c1cnn(-c2ccccc2)c1C(OC)OC	-20.6	8.3	-0.7	9.0	1.1	-6.4	nt	nt
COc1ccccc1Nc1nnc(SCC(=O)N2CC(=O)Nc3ccccc32)s1	-8.5	17.9*	-1.6	1.3	-1.2	-3.0	-0.7	-3.5
CN1N=C(c2ccc(Cl)cc2)CC(c2ccc(Cl)cc2)C1=O (configuration not stated)	-2.7	0.7	17.1	-1.6	0.2	41.3	nt	nt
CC(C)c1cc(=O)[nH]c(N2CCN(Cc3ccc4c(c3)OCO4)CC2)n1	1.5	20.2*	9.3	-15.5	2.5	-1.1	0.2	19.4*
N#Cc1ccc(/C=C(\C(=O)C(=O)O)c2ccc3ccccc3n2)cc1	5.2	5.2	13.0	-15.4	-6.1	10.6	nt	nt
O=C(c1ccco1)N1CCN(CCCCN2C(=O)c3ccccc3C2=O)CC1	-13.3	17.1*	-0.1	0.5	-3.5	-5.3	-0.6	54.4*
SMILES	CXCR6 block	HTR2A ag	CCR6 antagonist	APJ antagonist	APJ agonist	EBI2 block	OPRM1 ag	m5-HT2A ag conf
C=CCOc1cccn2c(N(C)C(=O)c3ccccc3F)c(CC)nc12	-4.6	15.7*	nt	nt	nt	-1.6	-0.3	-2.4
O=C(Nc1ccccc1Cl)c1cccc(NC(=O)C2C3CC4OC(=O)C2C4C3)c1 (configuration not stated)	3.7	5.2	14.9	-5.8	-2.2	2.7	nt	nt
CC(C)[C@H](NC(=O)c1ccc(C(C)(C)C)cc1)C(=O)N1CCN(Cc2ccc3c(c2)OCO3)CC1	5.6	33.6*	20.3	12.3	-3.1	4.8	-0.5	70.2*
CN(Cc1c(C(=O)N/N=C/c2cccc(O)c2)nnn1-c1nonc1N)C1CCCCC1	-0.1	0.0	-12.2	-24.0	-4.1	11.5	nt	nt
CC(=O)Nc1nc(C)cs1	-1.4	15.6*	-4.8	6.7	-1.7	-1.6	-0.3	-0.8
S=c1[nH]nc(C2CCCCC2)n1/N=C/c1ccncc1	3.1	2.2	8.0	-3.7	-0.9	-0.9	nt	nt
COc1ccc(-n2nc(C(=O)NCC(=O)N3CCC(C(N)=O)CC3)c3ccccc3c2=O)cc1	-0.5	8.6	8.2	9.9	-3.9	-18.9	nt	nt
O=C(NC(=S)NCC1CCCO1)c1ccccc1[N+](=O)[O-] (configuration not stated)	3.2	1.5	11.3	4.2	-2.1	-12.3	nt	nt
CCN(CC)CCN(Cc1cc2cc3c(cc2[nH]c1=O)OCCO3)C(=S)NCC(C)C	12.7	22.0*	15.0	-4.0	-2.1	14.0	-0.7	7.9
CCN(CC)S(=O)(=O)c1ccc(N2CC(C(=O)NCc3ccc4c(c3)OCO4)CC2=O)cc1 (configuration not stated)	-1.8	1.8	-1.8	7.2	-0.9	5.1	nt	nt
Cc1ccc(Oc2ccc(OCC(=O)OC3CCS(=O)(=O)C3)cc2)cc1 (configuration not stated)	nt	nt	nt	-12.5	-0.8	nt	nt	nt
O=C(/C=C/c1cccc([N+](=O)[O-])c1)N1CCN(c2ccccn2)CC1	-4.5	-2.8	-4.7	-0.1	2.1	38.5	nt	nt
CC1(/[N+]([O-])=C\c2ccccc2F)CCCCC1=O (configuration not stated)	1.3	16.4*	7.2	-5.1	1.2	-7.6	-0.1	-1.1
